According to the array DNA melting data of Ke et al. (doi:10.1101/2024.01.08.574731):

Experiments:
[1] = melting temperature; fluorescence melt of hairpins on a sequencing array, two-state fit, raised by 9.35 °C to match UV melts; conditions: sodium 0.088 M
Procedure, shortened: (§1)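 In 50 mM Na-HEPES pH 8.0 containing 25 mM NaCl, hairpins from the library on a sequenced MiSeq flow cell were imaged for Cy3 fluorescence at 2.5 °C steps up to 60 °C, with Cy3 and quencher oligos annealed. After normalisation to pre-quench Cy3 and to control constructs, two-state fits with bootstrapping gave melting temperature and folding enthalpy. Four replicates were combined by inverse-variance weighting, and fitted temperatures were shifted up by 9.35 °C to match UV melts.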

[2] = folding enthalpy; higher = less favourable; fluorescence melt of hairpins on a sequencing array, two-state fit; conditions: sodium 0.088 M
Procedure, shortened: as §1

Sequence	Tm [1] [°C]	folding enthalpy [2] [kcal/mol]
GATCTTCAGAAAGATC ((((((....))))))	41.7	-29.7
GATCTTCAGCAAGATC ((((((....))))))	38.9	-24.6
GATCTTCAGTAAGATC ((((((....))))))	40.7	-30.6
GATCTTCATTAAGATC ((((((....))))))	41.5	-35.4
GATCTTCCAAAAGATC ((((((....))))))	41.7	-32
GATCTTCCTAAAGATC ((((((....))))))	43.7	-31.7
GATCTTCCTGAAGATC ((((((....))))))	51.2	-39.8
GATCTTCCTTAAGATC ((((((....))))))	42.1	-27.8
GATCTTCGACAAGATC ((((((....))))))	38.6	-26.7
GATCTTCGAGAAGATC ((((((....))))))	50.8	-42
GATCTTCGATAAGATC ((((((....))))))	40.2	-24.7
GATCTTCGCCAAGATC ((((((....))))))	42	-33.7
GATCTTCGGGAAGATC ((((((....))))))	49.5	-36.2
GATCTTCGGTAAGATC ((((((....))))))	41.3	-34
GATCTTCTCAAAGATC ((((((....))))))	45.2	-33.4
GATCTTCTCCAAGATC ((((((....))))))	41.1	-29.8
GATCTTCTCGAAGATC ((((((....))))))	51.8	-39
GATCTTCTTCAAGATC ((((((....))))))	43.5	-27.7
GATCTTCTTGAAGATC ((((((....))))))	54	-48
GATCTTGACAAGATC ((((((...))))))	46.1	-38.6
GATCTTGACCAAGATC ((((((....))))))	49.3	-38.3
GATCTTGACTAAGATC ((((((....))))))	49	-44
GATCTTGAGCAAGATC ((((((....))))))	44.4	-33.5
GATCTTGCCGAAGATC ((((((....))))))	46.1	-28.1

Sequence	Tm [1] [°C]	folding enthalpy [2] [kcal/mol]
GATCTTGCGAAGATC ((((((...))))))	42.8	-23.7
GATCTTGGAAACAAGATC (((((((....)))))))	55.9	-42.3
GATCTTGGTGAAGATC ((((((....))))))	45.4	-27.2
GATCTTGTCGAAGATC ((((((....))))))	46.4	-27.4
GATCTTGTCTAAGATC ((((((....))))))	48.4	-40.6
GATCTTGTGAAAGATC ((((((....))))))	51.2	-37.3
GATCTTTAATAAGATC ((((((....))))))	40.9	-31.1
GATCTTTATAAAGATC ((((((....))))))	45.5	-38.4
GATCTTTCACAAGATC ((((((....))))))	43.1	-30.5
GATCTTTCCCAAGATC ((((((....))))))	42.6	-33.4
GATCTTTCCGAAGATC ((((((....))))))	46.4	-33.1
GATCTTTCGTAAGATC ((((((....))))))	44.4	-30.6
GATCTTTTGAAAGATC ((((((....))))))	44.7	-28.3
GATCTTTTGTAAGATC ((((((....))))))	44.2	-31.1
GATGACCGAAAGGTAATC (((.(((....))).)))	47.1	-23.4
GATGACCGAAAGGTATC (((.(((....))))))	34.7	-16.6
GATGACCGAAAGGTGATC (((.(((....))).)))	47.7	-26.9
GATGACGAAAGTCACATC ((((((....)))..)))	29.2	-8.72
GATGACGAAAGTCGAATC ((((((....)))..)))	33	-13.7
GATGACGAAAGTCGATC ((((((....))).)))	45.2	-18.8
GATGACGAAAGTCGTATC ((((((....)))..)))	36	-12.1
GATGACGAAAGTCTCATC ((((((....)))..)))	32.5	-9.72
GATGACGAAAGTCTTATC ((((((....)))..)))	25.5	-12.4
GATGACGGAAACGTCGTC ((.((((....)))).))	52.8	-43.3

Sequence	Tm [1] [°C]	folding enthalpy [2] [kcal/mol]
GATGAGAAATCATC (((((....)))))	39.8	-20.6
GATGAGCGAAAGCTTATC (((.(((....))).)))	49.1	-28.3
GATGAGGGAAACCTCACC (.(((((....))))).)	35.5	-15.7
GATGATGGAAACATCATC (((((((....)))))))	58.1	-45
GATGCACGAAAGTGATC (((.(((....))))))	36.6	-13.6
GATGCAGAAATGCATC ((((((....))))))	58.7	-36.7
GATGCAGCGAAAGCTATC (((..(((....))))))	24.7	-9.06
GATGCAGGAAACTGCATC (((((((....)))))))	64.7	-43.6
GATGCCGAAAGGCCTATC ((((((....)))..)))	24	-6.67
GATGCCGAAAGGCGGATC ((((((....)))..)))	40.5	-10.5
GATGCGCCGAAAGGCATC (((..(((....))))))	31.4	-12.4
GATGCGGGAAACCGCGTC ((.((((....)))).))	59.9	-19.2
GATGCGGGAAACCGTGTC ((..(((....)))..))	43.7	-26.3
GATGCGGGAAACTGCGTC ((.((.(....).)).))	44.2	-21.1
GATGGAGGAAACCCCATC (((((.(....).)))))	43	-31.6
GATGGCCGAAAGGCGATC (((.(((....))).)))	52.8	-23.9
GATGGCGAAAGCCCGATC ((((((....)))..)))	27.7	-9.89
GATGGCGAAAGCCGATC ((((((....))).)))	47.6	-15.4
GATGGGAAACCATC (((((....)))))	49.9	-26.5
GATGGGACGAAAGTCATC (((..(((....))))))	31.9	-15.4
GATGGGCGAAAGCCTATC (((.(((....))).)))	53.9	-22.3
GATGGGGAAACCCATC ((((((....))))))	57.8	-34.2
GATGGGGGAAACCCCACC (.(((((....))))).)	39.9	-12.6
GATGGGGGAAACCCTATC (((.(((....))).)))	45	-23.4

Sequence	Tm [1] [°C]	folding enthalpy [2] [kcal/mol]
GATGTACCGAAAGGTATC (((..(((....))))))	32.2	-14
GATGTAGGAAACTACATC (((((((....)))))))	54.6	-40.4
GATGTAGGAAACTGCATC ((((.((....)).))))	45	-34.6
GATGTCGCGAAAGCGATC (((..(((....))))))	31.1	-8.5
GATGTGCGAAAGCAGATC (((.(((....))).)))	52.5	-32.7
GATGTGGGAAACCACACC (.(((((....))))).)	39	-14.1
GATGTGGGAAACCACGTC ((.((((....)))).))	51	-26.5
GATGTGGGAAACCATGTC ((..(((....)))..))	34.9	-32.6
GATGTTCCGAAAGGAATC (((..(((....))))))	32.4	-13.2
GATGTTGCGAAAGCAATC (((..(((....))))))	32.7	-10.9
GATTAACGAAAGTTATC (((.(((....))))))	31.3	-13.2
GATTACCCGAAAGGGATC (((..(((....))))))	26.3	-12.1
GATTACCGAAAGGTCATC (((.(((....))).)))	38.2	-28.8
GATTACGAAAGTAAAATC ((((((....)))..)))	28.5	-17.6
GATTACGAAAGTAGATC ((((((....))).)))	29	-19
GATTAGGGAAACTTAATC (((((.(....).)))))	29.1	-17.3
GATTATGCGAAAGCAATC (((..(((....))))))	23.4	-9.91
GATTCCCCGAAAGGGATC (((..(((....))))))	29.2	-12.2
GATTCCGAAAGGAGAATC ((((((....)))..)))	32.7	-17.4
GATTCCGAAAGGAGCATC ((((((....)))..)))	27.3	-11.6
GATTCCGGAAACGAAATC ((((.((....)).))))	34.3	-31.6
